Only some compounds are listed: those with a hit (about 3.1% of all), similar ones and a draw of the others.
ERAP1 HTS inh: human ERAP1 aminopeptidase inhibitors, primary screen, biochemical, single point, plate reader. recombinant ERAP1, Leu-AMC fluorescence, 60 min. Endoplasmic reticulum aminopeptidase 1 (Homo sapiens), Q9NZ08. inhibition, % at 10.7 µM. 0.15% of 340,000 active;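 active = mean replicate inhibition of at least 30%, or all replicates individually reaching that 30% level; inactive = mean below 30% and not every replicate reaching it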;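 note: 0% = neutral control wells and 100% = L-leucinethiol positive control wells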
Target sequence (Q9NZ08 whole entry, looked up): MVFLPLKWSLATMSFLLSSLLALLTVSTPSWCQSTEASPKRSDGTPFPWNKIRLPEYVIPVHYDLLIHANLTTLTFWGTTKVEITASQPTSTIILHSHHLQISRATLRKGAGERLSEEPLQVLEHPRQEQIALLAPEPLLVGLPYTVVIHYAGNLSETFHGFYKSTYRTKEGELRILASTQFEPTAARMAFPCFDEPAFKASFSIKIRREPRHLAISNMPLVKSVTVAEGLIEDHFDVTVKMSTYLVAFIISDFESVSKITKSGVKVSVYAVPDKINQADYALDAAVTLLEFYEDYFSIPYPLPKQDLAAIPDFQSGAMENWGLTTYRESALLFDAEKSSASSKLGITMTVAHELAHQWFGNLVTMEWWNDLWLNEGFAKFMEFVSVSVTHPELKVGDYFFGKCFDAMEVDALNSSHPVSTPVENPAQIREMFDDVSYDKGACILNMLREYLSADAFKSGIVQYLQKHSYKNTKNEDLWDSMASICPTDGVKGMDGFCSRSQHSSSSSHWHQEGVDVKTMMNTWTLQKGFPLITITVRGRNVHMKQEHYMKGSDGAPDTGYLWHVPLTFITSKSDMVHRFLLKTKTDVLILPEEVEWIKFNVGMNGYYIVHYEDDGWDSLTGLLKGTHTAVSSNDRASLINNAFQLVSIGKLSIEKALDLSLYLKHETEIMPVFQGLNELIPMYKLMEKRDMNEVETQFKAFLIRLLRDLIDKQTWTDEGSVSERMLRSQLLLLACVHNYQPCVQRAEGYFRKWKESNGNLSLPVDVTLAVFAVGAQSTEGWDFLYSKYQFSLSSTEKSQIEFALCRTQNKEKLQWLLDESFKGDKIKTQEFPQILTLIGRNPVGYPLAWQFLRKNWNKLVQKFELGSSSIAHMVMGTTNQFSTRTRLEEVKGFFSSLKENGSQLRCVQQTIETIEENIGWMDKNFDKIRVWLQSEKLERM
S100A4 inh HTS: inhibitors of S100A4-myosin IIA peptide binding, primary screen, biochemical, fluorescence polarization, TAMRA-MyoIIA peptide; Protein S100-A4 (Homo sapiens), P26447; inhibition, % at 10.7 µM; 0.14% of 360,000 active; AID 652163, 2013;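 active = mean inhibition of at least 70% across replicates, with every replicate also reaching that level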
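Test system: S100A4 monomer protein. Medium: HEPES buffer with Ca2+, pH 7.2. Reagent: fluorescent myosin IIA peptide, 5 nM. Compound dosing: single-point compound testing. Timing: 5 min between mix addition and reading. Benchmarks: DMSO neutral and TFP positive wells.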
rRNA inh HTS: reduced GFP signal of wild-type E. coli, primary screen, bacterial rRNA inhibitor project, GFP/RFP fluorescence, OD600, single point; GFP signal change (wild-type ribosome), % (test concentration not listed); E. coli WT GFP vs humanized-ribosome RFP mutants, 24 h; active compounds read low; DMSO median 0, no signal -100; 1.6% of 350,000 active;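 active = significant combined selectivity score with lowered wild-type GFP, culture density cut under 30%, mutant RFP and density less affected; inactive = any of these conditions unmet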
SIRT5 block: SIRT5 desuccinylase inhibitors, primary screen, biochemical, fluorescence imaging, single point, set 5; NAD-dependent protein deacylase sirtuin-5, mitochondrial (Homo sapiens), Q9NXA8; Purified SirT5, succinyl-peptide AMC, trypsin-coupled fluorescence; inhibition, % at 15 µM; 1.1% of 330,000 active; AID 652115, 2013; in the data active = inhibition above about 15%
F508del corr: F508del CFTR correction, initial screen, CFBE line, single point. CFBE cells, YFP halide quenching; stimulated with forskolin plus potentiator P3; % fluorescence drop versus neutral controls. activity (quench increase), % at 7.58 µM. 0.36% of 350,000 active. AID 720511, 2013;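 active = mean added fluorescence quench of at least 8% versus neutral control, with both replicates also reaching 8%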;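 note: cells transiently co-express mutant CFTR-F508del with the halide-sensitive YFP; corrector assay measuring rescue of mutant channel to the surface after 24 h compound exposure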
An asterisk follows results filed as active; nt = no result given; ! = not active in a repeat.

SMILES | ERAP1 HTS inh | S100A4 inh HTS | rRNA inh HTS | SIRT5 block | F508del corr
COc1cc(OC)cc(C(=O)NC(=S)N2CCCCCC2)c1 | 2 | 0 | -31* | -6 | -1
COc1ccc(-c2cnc3c(c2)C(=O)N([C@H](C)CO)C[C@H](C)[C@@H](CN(C)S(C)(=O)=O)O3)cc1 | -4 | 6 | 6 | 0 | -1
C[C@H](CO)N1C[C@H](C)[C@H](CN(C)Cc2ccccc2)Oc2c(NC(=O)CCCCCC(=O)Nc3ccccc3N)cccc2C1=O | 2 | 108* | 3 | 2 | -2
COc1ccc(C(=O)N2c3ccccc3C=CC2C#N)cc1 (stereo not given) | 6 | -3 | 3 | 0 | 0
CC(C(=O)NC1CCCC1)N1CCN(S(=O)(=O)c2ccc(C(C)(C)C)cc2)CC1 (stereo not given) | 2 | 2 | 3 | 1 | 13*
C[C@@H]1CN([C@@H](C)CO)S(=O)(=O)c2ccc(C#Cc3ccc(F)cc3)cc2O[C@H]1CN(C)S(=O)(=O)c1ccc(F)cc1 | -4 | -3 | 7 | 23* | 1
O=C(NNc1ccc([N+](=O)[O-])cc1[N+](=O)[O-])C1C2CCCCC21 (stereo not given) | 13 | -7 | 5 | -5 | nt
Cc1ccc(-c2n[nH]c(=S)n2/N=C/c2cccs2)cc1 | 2 | 2 | -33* | 29* | 1
C[C@H](NC(=O)[C@H]1N[C@H]2c3ccc(-c4cncnc4)c(=O)n3C[C@H]2[C@@H]1CO)c1ccccc1 | 0 | 1 | 1 | -9 | -4
C[C@@H]1CN([C@H](C)CO)S(=O)(=O)c2ccc(C#C[C@@H](C)O)cc2O[C@H]1CN(C)Cc1ccc(-c2ccccc2)cc1 | -1 | -6 | -4 | 30* | 3
COc1ccc2nc(C)cc(Nc3ccc(C)cc3)c2c1 | 1 | 0 | 10 | 5 | 0
O=C(Nc1ccccc1)N1CCN(c2nc(-c3ccccc3)ns2)CC1 | 7 | 0 | -30* | 0 | -1
COc1cccc(C#Cc2ccc3c(c2)O[C@@H](CN(C)C(=O)c2ccccn2)[C@@H](C)CN([C@H](C)CO)S3(=O)=O)c1 | -8 | -3 | -11 | 16*! | 0
Cc1c(Cl)cccc1NC(=O)C1CC(=O)N(C2CCCC2)C1 (stereo not given) | -10 | -2 | 1 | -1 | 13*
COCC(=O)Nc1ccc2c(c1)[C@H]1C[C@H](CC(=O)O)O[C@H](CO)[C@H]1O2 | 0 | 4 | -1 | 0 | -3
CCCC#Cc1ccc2c(c1)O[C@@H](CN(C)CC1CCOCC1)[C@H](C)CN([C@H](C)CO)S2(=O)=O | -3 | -6 | -5 | 24* | 2
CO[C@@H]1CN(C)C(=O)c2cc(NC(=O)c3ccc(F)cc3)ccc2OC[C@H](C)N(C(=O)c2ccc(F)cc2)C[C@@H]1C | 3 | -4 | -6 | -4 | -1
Cc1noc(C)c1NC(=O)N(C)C[C@H]1Oc2c(NS(=O)(=O)c3cn(C)cn3)cccc2C(=O)N([C@H](C)CO)C[C@H]1C | 0 | -24 | 2 | 1 | 0
C[C@@H]1CN([C@@H](C)CO)C(=O)c2cc(-c3cccnc3)cnc2O[C@@H]1CN(C)C(=O)Nc1ccccc1 | 0 | 14 | 0 | -5 | 5
Cc1ccc(S(=O)(=O)Nc2ccc3c(c2)C(=O)N([C@@H](C)CO)C[C@H](C)[C@@H](CN(C)Cc2ccc(C(F)(F)F)cc2)OCCCC[C@H](C)O3)cc1 | 0 | -3 | -1 | 23* | 3
COc1ccc(C2C3=C(COC3=O)Oc3cc4c(cc32)OCO4)cc1OC (stereo not given) | -4 | 3 | -5 | 1 | 9.6*
O=C(O)c1cccc(NC(=O)c2cn(-c3ccccc3)nc2-c2cccc(Br)c2)c1 | -35 | -5 | -39 | 16* | -1
Cc1noc(C)c1NC(=O)N(C)C[C@H]1OCc2cn(nn2)CCCC(=O)N([C@@H](C)CO)C[C@@H]1C | -1 | -1 | 6 | 16*! | 0
CN(C)CCN(Cc1ccccc1)C(c1ccnc2ccccc12)c1nnnn1-c1ccc2c(c1)OCCO2 (stereo not given) | 2 | -7 | -21 | -7 | 5
CCCNC(=O)C[C@H]1C[C@@H]2c3cc(NS(=O)(=O)c4ccccc4)ccc3O[C@@H]2[C@@H](CO)O1 | nt | nt | -1 | nt | -3
SMILES | ERAP1 HTS inh | S100A4 inh HTS | rRNA inh HTS | SIRT5 block | F508del corr
CCCn1c(=O)c2ccccc2n2c(SCCOc3ccc(OC)cc3)nnc12 | 0 | -6 | -18* | -9 | 4
CCCNC(=O)N1C[C@@H](C)[C@@H](OC)CN(C)C(=O)c2cc(NC(=O)CC)ccc2OC[C@H]1C | 3 | 8 | 2 | -1 | -2
COc1cc(C#Cc2c(C=O)n(C)c3ccccc23)cc(OC)c1 | -1 | 2 | 7 | 32* | 1
N#Cc1cc([N+](=O)[O-])ccc1N1CCN(c2ccccc2O)CC1 | 5 | 6 | -24* | -1 | 2
CO[C@@H]1CN(C)C(=O)c2ccc(NC(C)=O)cc2OC[C@H](C)N(Cc2ccccn2)C[C@H]1C | -2 | -2 | 1 | -2 | 0
O=c1cnc2ccccc2n1CC1CCCCC1 | 6 | -1 | -8 | -5 | 8.6*
COc1ccc(CN2C(=O)C(CC(=O)NCCc3ccccn3)CC(C(=O)N3CCOCC3)=C2C)cc1 (stereo not given) | -1 | 0 | 7 | 21* | -1
Cc1nnc(NC(=O)CSc2nc3ccccc3[nH]2)s1 | 2 | 0 | 0 | -3 | 1
C[C@H](C(O)c1ccccc1)N(C)C(=O)CN (stereo not given in full) | -1 | 6 | 20 | -4 | -2
COc1cc(/C=C(\C#N)c2nc3ccccc3[nH]2)cc(OC)c1O | 1 | 4 | -17 | 13 | 10*
CN(C)CCNc1cccc2sc3ccc(O)cc3c(=O)c12 | 6 | 1 | -55 | nt | 3
CCn1c2ccccc2c2cc(NC(=O)c3ccco3)ccc21 | -2 | -12 | -35* | 0 | 3
CCS(=O)(=O)Nc1ccc2c(c1)C(=O)N(C)[C@@H]1CC[C@@H](CC(=O)OC)O[C@@H]1CO2 | 0 | 2 | 4 | -3 | 0
Cc1ccc(S(=O)(=O)NNC(=O)c2cccc(O)c2)cc1 | 0 | 14 | 12 | 0 | -2
Cc1ccc(-c2csc3nc(C(C)C)oc(=O)c23)c(C)c1 | -7 | -9 | -24* | 1 | -2
CCS(=O)(=O)N1CCN(c2ccccc2)CC1 | nt | 0 | 11 | 1 | -4
COc1ccc(S(=O)(=O)N(C)C[C@H]2Oc3ccc(NS(=O)(=O)c4ccccc4)cc3C(=O)N([C@@H](C)CO)C[C@@H]2C)cc1 | nt | nt | 0 | nt | -2
